{"source": "ChEMBL document CHEMBL1143425", "about": "“Paradoxical growth effect of caspofungin observed on biofilms and planktonic cells of five different Candida species” (2007)", "key": {"[1]": {"tested_on": "Candida tropicalis", "experiment": "Effect on morphology in Candida tropicalis grown as planktonic cells assessed as inhibition of hyphae and pseudohyphae at 8 ug/ml after 48 hrs", "type": "functional, organism-based", "how_it_was_run": "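Clinical isolates were tested by CLSI M27-A2 broth microdilution with caspofungin dissolved in sterile water. After 48 h incubation, cells were taken from drug-containing and drug-free control wells. They were examined by light microscopy at ×400 for hyphae or pseudohyphae, rounding or clumping, and enlarged globose cells.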"}, "[2]": {"tested_on": "Candida metapsilosis", "experiment": "Antimicrobial activity against Candida metapsilosis BR-A41 grown as planktonic cell assessed as paradoxical growth after 48 hrs by XTT reduction assay", "type": "functional, organism-based", "how_it_was_run": "(§1)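 Planktonic cells were tested by CLSI M27-A2 broth microdilution with caspofungin in water, incubated 48 h. XTT-menadione was added to each well, plates were held 1 h at 35°C in the dark and centrifuged, and supernatant absorbance was read at 490 nm. MIC was defined as 50% decrease in metabolic activity versus drug-free control. PG was defined as ≥20% of control activity at concentrations above MIC.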"}, "[3]": {"tested_on": "Candida albicans", "experiment": "Antimicrobial activity against Candida albicans BR-A1 grown as planktonic cell after 48 hrs by XTT reduction assay", "type": "functional", "how_it_was_run": "(§2)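 Planktonic broth microdilution followed CLSI M27-A2, with caspofungin dissolved in water. After 48 h, XTT-menadione was added to the wells and plates were kept 1 h at 35°C in the dark. Plates were then centrifuged and supernatant A490 was read. MIC was the lowest concentration giving a 50% decrease in metabolic activity versus drug-free control. Paradoxical growth was defined as ≥20% of control activity above the MIC.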"}, "[4]": {"tested_on": "Candida orthopsilosis", "experiment": "Antimicrobial activity against Candida orthopsilosis BR-A33 grown as planktonic cell assessed as paradoxical growth after 48 hrs by XTT reduction assay", "type": "functional, organism-based", "how_it_was_run": "as §1"}, "[5]": {"tested_on": "Candida parapsilosis", "experiment": "Effect on morphology in Candida parapsilosis grown as biofilm assessed as inhibition of hyphae and pseudohyphae at 128 ug/ml after 48 hrs", "type": "functional, organism-based", "how_it_was_run": "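Biofilms formed in RPMI 1640 wells were exposed to caspofungin for 48 h and compared with drug-free control wells. Wells were examined in the plate under an inverted light microscope at ×200 and photographed.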"}, "[6]": {"tested_on": "Candida orthopsilosis", "experiment": "Antimicrobial activity against Candida orthopsilosis BR-A37 grown as planktonic cell assessed as concentration producing paradoxical growth after 48 hrs by XTT reduction assay", "type": "functional", "how_it_was_run": "as §1"}, "[7]": {"tested_on": "Candida tropicalis", "experiment": "Antimicrobial activity against Candida tropicalis BR-A24 grown as biofilm after 48 hrs by XTT reduction assay", "type": "functional", "how_it_was_run": "(§3)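 Isolates were grown on Sabouraud agar (30°C, 24 h), then overnight in RPMI 1640 with MOPS, pH 7.0, at 35°C with shaking. Cells were washed and set to ~1 × 10^7 cells/ml, attached 1.5 h at 37°C, and grown 24 h. Biofilms were then exposed to caspofungin in 10 twofold dilutions (2–1,024 μg/ml) for 48 h at 35°C with shaking. Read-out was XTT-menadione, 1 h, 35°C, dark, A490, cell-free blank subtracted. MIC was the 50% drop in activity versus drug-free control. Tested in duplicate.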"}, "[8]": {"tested_on": "Candida orthopsilosis", "experiment": "Antimicrobial activity against Candida orthopsilosis BR-A32 grown as planktonic cell after 48 hrs by XTT reduction assay", "type": "functional", "details": "Lodderomyces orthopsilosis", "how_it_was_run": "as §2"}, "[9]": {"tested_on": "Candida parapsilosis", "experiment": "Antimicrobial activity against Candida parapsilosis BR-A27 grown as biofilm assessed as paradoxical growth after 48 hrs by XTT reduction assay", "type": "functional, organism-based", "how_it_was_run": "(§4)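 Clinical isolates were grown overnight (18 h, 35°C, 120 rpm) in RPMI 1640 with MOPS, pH 7.0, then washed and set to ~1 × 10^7 cells/ml. Cells attached for 1.5 h at 37°C, 75 rpm, then biofilms grew 24 h. Caspofungin was given as doubling dilutions of 2–1,024 μg/ml for 48 h at 35°C, 75 rpm. Read-out was XTT-menadione in PBS, 1 h at 35°C in the dark, A490, cell-free blank subtracted. MIC was a 50% drop in activity versus drug-free; PG was >50% of control above MIC. Run in duplicate.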"}, "[10]": {"tested_on": "Candida tropicalis", "experiment": "Effect on morphology in Candida tropicalis grown as biofilm assessed as inhibition of hyphae and pseudohyphae at 8 ug/ml after 48 hrs", "type": "functional, organism-based", "how_it_was_run": "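Overnight RPMI 1640 cultures (MOPS, pH 7.0) were washed and set to about 1 × 10^7 cells/ml, then attached to polystyrene wells for 1.5 h at 37°C at 75 rpm. After 24 h biofilm growth, wells were washed and given doubling caspofungin dilutions (2–1,024 μg/ml in RPMI) for 48 h at 35°C at 75 rpm. Biofilms were viewed in situ by inverted light microscopy at ×200 alongside drug-free wells.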"}, "[11]": {"tested_on": "Candida tropicalis", "experiment": "Antimicrobial activity against Candida tropicalis BR-A20 grown as planktonic cell assessed as paradoxical growth after 48 hrs by XTT reduction assay", "type": "functional, organism-based", "how_it_was_run": "(§5)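 Planktonic broth microdilution followed CLSI M27-A2, with caspofungin dissolved in water. After 48 h, XTT-menadione was added to each well and plates were incubated 1 h at 35°C in the dark. Cells were pelleted by centrifugation and the supernatant was read at 490 nm. MIC was the lowest concentration giving a 50% drop in metabolic activity versus the drug-free control. PG was ≥20% of drug-free activity above the MIC.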"}, "[12]": {"tested_on": "Candida metapsilosis", "experiment": "Antimicrobial activity against Candida metapsilosis BR-A40 grown as biofilm assessed as concentration producing paradoxical growth after 48 hrs by XTT reduction assay", "type": "functional", "how_it_was_run": "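Sabouraud-grown cells were shaken overnight (18 h, 120 rpm, 35°C) in RPMI 1640 with MOPS at pH 7.0, then washed and set at ~1 × 10^7 cells/ml. Attachment lasted 1.5 h at 37°C, and growth ran 24 h before challenge. Caspofungin was added in RPMI at 2–1,024 μg/ml (10 doublings) for 48 h at 35°C with shaking. XTT-menadione was read at 490 nm after 1 h at 35°C in the dark, with blank wells subtracted. MIC was taken as 50% reduction versus drug-free wells, and PG as >50% of control above MIC. Assays were run in duplicate.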"}, "[13]": {"tested_on": "Candida metapsilosis", "experiment": "Antimicrobial activity against Candida metapsilosis BR-A43 grown as planktonic cell assessed as paradoxical growth after 48 hrs by XTT reduction assay", "type": "functional, organism-based", "how_it_was_run": "as §1"}, "[14]": {"tested_on": "Candida tropicalis", "experiment": "Antimicrobial activity against Candida tropicalis BR-A20 grown as biofilm assessed as concentration producing paradoxical growth after 48 hrs by XTT reduction assay", "type": "functional", "how_it_was_run": "as §4"}, "[15]": {"tested_on": "Candida parapsilosis", "experiment": "Antimicrobial activity against Candida parapsilosis BR-A26 grown as biofilm after 48 hrs by XTT reduction assay", "type": "functional", "details": "Lodderomyces parapsilosis", "how_it_was_run": "as §4"}, "[16]": {"tested_on": "Candida parapsilosis", "experiment": "Effect on morphology in Candida parapsilosis grown as planktonic cells assessed as inhibition of hyphae and pseudohyphae at 16 ug/ml after 48 hrs", "type": "functional, organism-based", "how_it_was_run": "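Cells were taken from caspofungin-containing and drug-free wells of the planktonic broth microdilution test after 48 h. They were examined by light microscopy at ×400.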"}, "[17]": {"tested_on": "Candida parapsilosis", "experiment": "Antimicrobial activity against Candida parapsilosis BR-A25 grown as planktonic cell after 48 hrs by XTT reduction assay", "type": "functional", "details": "Lodderomyces parapsilosis", "how_it_was_run": "as §2"}, "[18]": {"tested_on": "Candida tropicalis", "experiment": "Antimicrobial activity against Candida tropicalis BR-A24 grown as planktonic cell after 48 hrs by XTT reduction assay", "type": "functional", "how_it_was_run": "as §2"}, "[19]": {"tested_on": "Candida orthopsilosis", "experiment": "Antimicrobial activity against Candida orthopsilosis BR-A33 grown as planktonic cell after 48 hrs by XTT reduction assay", "type": "functional", "details": "Lodderomyces orthopsilosis", "how_it_was_run": "as §1"}, "[20]": {"tested_on": "Candida orthopsilosis", "experiment": "Antimicrobial activity against Candida orthopsilosis BR-A39 grown as planktonic cell assessed as paradoxical growth after 48 hrs by XTT reduction assay", "type": "functional, organism-based", "how_it_was_run": "as §1"}, "[21]": {"tested_on": "Candida albicans", "experiment": "Antimicrobial activity against Candida albicans BR-A2 grown as biofilm after 48 hrs by XTT reduction assay", "type": "functional", "how_it_was_run": "as §3"}, "[22]": {"tested_on": "Candida parapsilosis", "experiment": "Antimicrobial activity against Candida parapsilosis 22019 grown as planktonic cell assessed as paradoxical growth after 48 hrs by XTT reduction assay", "type": "functional", "how_it_was_run": "as §5"}}, "note": "Activity calls are given as the source filed them.", "data": [{"compound": "CC[C@H](C)C[C@H](C)CCCCCCCCC(=O)N[C@H]1C[C@@H](O)[C@@H](NCCN)NC(=O)[C@@H]2[C@@H](O)CCN2C(=O)[C@H]([C@H](O)CCN)NC(=O)[C@H]([C@H](O)[C@@H](O)c2ccc(O)cc2)NC(=O)[C@@H]2C[C@@H](O)CN2C(=O)[C@H]([C@@H](C)O)NC1=O", "note": "[CASPOFUNGIN]", "values": [{"measurement": "Activity", "setting": "[1]", "result": "Active"}, {"measurement": "Activity", "setting": "[2]", "result": "inactive"}, {"measurement": "MIC", "setting": "[3]", "result": 0.5, "unit": "µg/mL"}, {"measurement": "Activity", "setting": "[4]", "result": "inactive"}, {"measurement": "Activity", "setting": "[5]", "result": "Active"}, {"measurement": "Activity", "setting": "[6]", "result": 32, "unit": "µg/mL"}, {"measurement": "MIC", "setting": "[7]", "result": 2, "unit": "µg/mL"}, {"measurement": "MIC", "setting": "[8]", "result": 2, "unit": "µg/mL"}, {"measurement": "Activity", "setting": "[9]", "result": "Active"}, {"measurement": "Activity", "setting": "[10]", "result": "Active"}, {"measurement": "Activity", "setting": "[11]", "result": "Active"}, {"measurement": "Activity", "setting": "[12]", "result": 16, "unit": "µg/mL"}, {"measurement": "Activity", "setting": "[13]", "result": "inactive"}, {"measurement": "Activity", "setting": "[14]", "result": 8, "unit": "µg/mL"}, {"measurement": "MIC", "setting": "[15]", "result": 256, "unit": "µg/mL"}, {"measurement": "Activity", "setting": "[16]", "result": "Active"}, {"measurement": "MIC", "setting": "[17]", "result": 2, "unit": "µg/mL"}, {"measurement": "MIC", "setting": "[18]", "result": 1, "unit": "µg/mL"}, {"measurement": "MIC", "setting": "[19]", "result": 1, "unit": "µg/mL"}, {"measurement": "Activity", "setting": "[20]", "result": "inactive"}, {"measurement": "MIC", "setting": "[21]", "result": 2, "unit": "µg/mL"}, {"measurement": "Activity", "setting": "[22]", "result": 8, "unit": "µg/mL"}]}]}
